Reference: ChEMBL document CHEMBL5046323, “Discovery of Phospholipase D Inhibitors with Improved Drug-like Properties and Central Nervous System Penetrance” (ACS Med Chem Lett, 2022)
In brackets after ≈: the same amount, converted by molar mass.

Tests used:
[1] = Drug concentration in sc dosed C57BL/6 mouse liver measured after 30 mins by LC-FTICR-MS analysis; type: ADME, organism-based; conditions: read-out: Ct
Procedure, shortened: (§1)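 Mice dosed subcutaneously at 10 mg/kg 15, 30 or 60 min before injection of 1-butanol-d10; tissues (liver, brain) collected 15 min after butanol injection for compound levels.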

[2] = Plasma protein binding in rat assessed as unbound fraction; type: ADME, cell-free
[3] = Drug concentration in sc dosed C57BL/6 mouse brain measured after 30 mins by LC-FTICR-MS analysis; type: ADME, organism-based; conditions: read-out: Ct; procedure, shortened: as §1
[4] = Unbound brain concentration in sc dosed C57BL/6 mouse measured after 15 mins by LC-FTICR-MS analysis; type: ADME, organism-based; conditions: in vivo, 0.25 h; procedure, shortened: as §1
BCRP = assay: Efflux ratio of apparent permeability from basolateral to apical side over apical to basolateral side in dog MDCK-BCRP cells; type: ADME, cell-based, Canis lupus familiaris
[5] = target: Voltage-gated inwardly rectifying potassium channel KCNH2 (Homo sapiens, UniProt Q12809); assay: Inhibition of human ERG; type: toxicity
[6] = Drug concentration in sc dosed C57BL/6 mouse brain measured after 60 mins by LC-FTICR-MS analysis; type: ADME, organism-based; conditions: read-out: Ct; procedure, shortened: as §1
[7] = Cmax in sc dosed C57BL/6 mouse by LC-MS/MS analysis; type: ADME, organism-based; parameters: route subcutaneous; conditions: in vivo
Cytochrome P450 2C19 = Cytochrome P450 2C19 (Homo sapiens, UniProt P33261); assay: Inhibition of CYP2C19 (unknown origin); type: ADME
[8] = Unbound brain-to-plasma concentration ratio in rat; type: ADME; conditions: read-out: K(p,uu,brain)
Procedure, shortened: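 Kpu,u is the ratio of free compound concentration in brain over free concentration in plasma at steady state, determined by rat infusion.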

[9] = AUClast in sc dosed C57BL/6 mouse by LC-MS/MS analysis; type: ADME, organism-based; parameters: route subcutaneous, time 0 - last; conditions: in vivo
Cytochrome P450 2D6 = Cytochrome P450 2D6 (Homo sapiens, UniProt P10635); assay: Inhibition of CYP2D6 (unknown origin); type: ADME
[10] = Unbound brain concentration in sc dosed C57BL/6 mouse measured after 30 mins by LC-FTICR-MS analysis; type: ADME, organism-based; conditions: in vivo, 0.5 h; procedure, shortened: as §1
Cytochrome P450 2C9 = Cytochrome P450 2C9 (Homo sapiens, UniProt P11712); assay: Inhibition of CYP2C9 (unknown origin); type: ADME
Phospholipase D2 = Phospholipase D2 (Homo sapiens, UniProt O14939); assay: Inhibition of PLD2 (unknown origin) expressed in human HEK cells by immunoprecipitation; type: cell-based
Procedure, shortened: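 PLD1 or PLD2 immunoprecipitated from HEK-293 cell lysates and captured on plate with an antibody (ELISA format); 08:0 phosphatidylcholine substrate; released choline detected by Amplex Red readout.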

Cytochrome P450 1A2 = target: T1, Cytochrome P450 1A2 (Homo sapiens, UniProt P05177); assay: Inhibition of CYP1A2 (unknown origin); type: ADME
T1 sequence (P05177 whole entry): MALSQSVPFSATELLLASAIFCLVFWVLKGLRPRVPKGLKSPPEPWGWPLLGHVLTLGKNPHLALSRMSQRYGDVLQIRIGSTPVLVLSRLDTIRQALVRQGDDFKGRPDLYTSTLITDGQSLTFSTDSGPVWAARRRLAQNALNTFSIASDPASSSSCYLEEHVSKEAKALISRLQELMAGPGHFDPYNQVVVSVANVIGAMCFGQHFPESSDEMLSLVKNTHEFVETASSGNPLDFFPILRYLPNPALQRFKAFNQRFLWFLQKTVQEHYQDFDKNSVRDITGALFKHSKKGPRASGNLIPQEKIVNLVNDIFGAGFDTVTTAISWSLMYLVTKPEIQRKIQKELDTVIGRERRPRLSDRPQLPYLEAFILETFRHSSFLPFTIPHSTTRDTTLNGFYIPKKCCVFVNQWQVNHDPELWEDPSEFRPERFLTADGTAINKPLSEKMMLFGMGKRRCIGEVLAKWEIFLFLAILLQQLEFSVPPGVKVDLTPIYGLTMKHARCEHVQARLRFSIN

[11] = Tmax in sc dosed C57BL/6 mouse by LC-MS/MS analysis; type: ADME, organism-based; conditions: in vivo
[12] = Plasma protein binding in sc dosed C57BL/6 mouse assessed as unbound fraction by LC-MS/MS analysis; type: ADME, organism-based; conditions: in vivo
MDR1 (P-gp) = assay: Efflux ratio of apparent permeability from basolateral to apical side over apical to basolateral side in dog MDCK-MDR1 cells; type: ADME, cell-based, Canis lupus familiaris
Procedure, shortened: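 Efflux ratio calculated as Papp(B–A)/Papp(A–B) across MDR1-transfected MDCK monolayers.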

[13] = Microsomal stability in rat liver microsomes assessed as intrinsic clearance; type: ADME, Microsome; conditions: read-out: CLH
Procedure, shortened: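 Intrinsic clearance (CLint) determined in rat or human liver microsomes.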

[14] = Apparent permeability in dog MDCK cells with low MDR1 expression
[15] = Unbound clearance in iv dosed rat administered as cassette dose; type: ADME, organism-based; conditions: in vivo
Procedure, shortened: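 Rat IV clearance from cassette dosing; unbound clearance calculated as CL/fu.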

[16] = Tmax in po dosed rat; type: ADME, organism-based; conditions: in vivo
Procedure, shortened: (§2)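 Rat oral PK, average of two experiments with n = 3 rats each; formulation HPMC/Tween.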

[17] = Drug concentration in sc dosed C57BL/6 mouse liver measured after 15 mins by LC-FTICR-MS analysis; type: ADME, organism-based; conditions: read-out: Ct; procedure, shortened: as §1
Cytochrome P450 3A4 = Cytochrome P450 3A4 (Homo sapiens, UniProt P08684); assay: Inhibition of CYP3A4 (unknown origin); type: ADME
Cytochrome P450 2B6 = target: T2, Cytochrome P450 2B6 (Homo sapiens, UniProt P20813); assay: Inhibition of CYP2B6 (unknown origin); type: ADME
T2 sequence (P20813 whole entry): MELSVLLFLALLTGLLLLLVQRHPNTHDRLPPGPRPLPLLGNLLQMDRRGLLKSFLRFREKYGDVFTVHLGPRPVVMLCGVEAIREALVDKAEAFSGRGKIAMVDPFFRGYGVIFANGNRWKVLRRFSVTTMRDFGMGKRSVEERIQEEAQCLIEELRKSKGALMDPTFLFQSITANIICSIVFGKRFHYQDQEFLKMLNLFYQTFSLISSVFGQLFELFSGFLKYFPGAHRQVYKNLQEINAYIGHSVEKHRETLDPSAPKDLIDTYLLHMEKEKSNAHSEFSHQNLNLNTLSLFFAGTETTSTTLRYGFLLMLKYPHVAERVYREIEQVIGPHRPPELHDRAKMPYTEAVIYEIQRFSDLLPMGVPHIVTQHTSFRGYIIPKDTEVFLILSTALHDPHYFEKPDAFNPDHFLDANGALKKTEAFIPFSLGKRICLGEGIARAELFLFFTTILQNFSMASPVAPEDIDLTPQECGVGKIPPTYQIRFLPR

[18] = Plasma protein binding in sc dosed C57BL/6 mouse by LC-MS/MS analysis; type: ADME, organism-based; conditions: in vivo
[19] = Drug concentration in sc dosed C57BL/6 mouse brain measured after 15 mins by LC-FTICR-MS analysis; type: ADME, organism-based; conditions: read-out: Ct; procedure, shortened: as §1
[20] = Drug concentration in sc dosed C57BL/6 mouse liver measured after 60 mins by LC-FTICR-MS analysis; type: ADME, organism-based; conditions: read-out: Ct; procedure, shortened: as §1
[21] = Kinetic solubility of compound at pH 6.8; type: physicochemical; conditions: buffer, read-out: Kinetic_solubility
Procedure, shortened: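 Kinetic solubility measured at pH 6.8.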

[22] = target: Phospholipase D1 (Homo sapiens) (UniProt Q13393); assay: Inhibition of PLD1 in human Calu-1 cells assessed as reduction in d9-phosphobutanol formation by mass spectrometry-based transphosphatidylation assay
[23] = Oral bioavailability in rat; type: ADME, organism-based; conditions: in vivo; procedure, shortened: as §2

Sequence of Cytochrome P450 2D6 (P10635 whole entry): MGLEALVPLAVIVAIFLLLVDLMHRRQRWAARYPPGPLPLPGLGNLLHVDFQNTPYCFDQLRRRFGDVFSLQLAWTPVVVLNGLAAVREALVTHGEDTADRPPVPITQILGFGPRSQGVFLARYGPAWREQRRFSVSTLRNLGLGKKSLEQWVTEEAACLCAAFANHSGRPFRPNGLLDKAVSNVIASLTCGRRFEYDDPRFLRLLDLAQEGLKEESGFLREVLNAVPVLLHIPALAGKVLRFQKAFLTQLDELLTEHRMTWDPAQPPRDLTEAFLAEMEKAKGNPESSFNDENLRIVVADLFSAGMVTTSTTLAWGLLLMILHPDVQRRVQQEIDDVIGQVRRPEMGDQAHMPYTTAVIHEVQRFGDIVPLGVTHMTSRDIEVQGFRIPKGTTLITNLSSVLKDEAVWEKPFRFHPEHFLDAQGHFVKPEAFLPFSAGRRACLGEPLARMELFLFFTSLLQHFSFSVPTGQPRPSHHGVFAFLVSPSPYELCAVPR
Sequence of Cytochrome P450 2C19 (P33261 whole entry): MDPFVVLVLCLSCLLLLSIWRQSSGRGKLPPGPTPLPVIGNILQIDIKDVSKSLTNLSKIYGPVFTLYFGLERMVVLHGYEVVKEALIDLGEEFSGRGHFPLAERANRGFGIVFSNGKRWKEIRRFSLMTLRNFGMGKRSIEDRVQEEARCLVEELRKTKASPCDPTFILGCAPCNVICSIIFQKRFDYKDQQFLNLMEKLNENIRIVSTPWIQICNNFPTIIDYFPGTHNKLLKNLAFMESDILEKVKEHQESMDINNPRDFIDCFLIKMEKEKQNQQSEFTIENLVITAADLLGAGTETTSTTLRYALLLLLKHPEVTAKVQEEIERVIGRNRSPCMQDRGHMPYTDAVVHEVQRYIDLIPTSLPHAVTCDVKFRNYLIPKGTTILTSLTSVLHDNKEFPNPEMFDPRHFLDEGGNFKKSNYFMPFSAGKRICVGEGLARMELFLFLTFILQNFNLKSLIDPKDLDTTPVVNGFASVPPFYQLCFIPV
Sequence of Phospholipase D2 (O14939 whole entry): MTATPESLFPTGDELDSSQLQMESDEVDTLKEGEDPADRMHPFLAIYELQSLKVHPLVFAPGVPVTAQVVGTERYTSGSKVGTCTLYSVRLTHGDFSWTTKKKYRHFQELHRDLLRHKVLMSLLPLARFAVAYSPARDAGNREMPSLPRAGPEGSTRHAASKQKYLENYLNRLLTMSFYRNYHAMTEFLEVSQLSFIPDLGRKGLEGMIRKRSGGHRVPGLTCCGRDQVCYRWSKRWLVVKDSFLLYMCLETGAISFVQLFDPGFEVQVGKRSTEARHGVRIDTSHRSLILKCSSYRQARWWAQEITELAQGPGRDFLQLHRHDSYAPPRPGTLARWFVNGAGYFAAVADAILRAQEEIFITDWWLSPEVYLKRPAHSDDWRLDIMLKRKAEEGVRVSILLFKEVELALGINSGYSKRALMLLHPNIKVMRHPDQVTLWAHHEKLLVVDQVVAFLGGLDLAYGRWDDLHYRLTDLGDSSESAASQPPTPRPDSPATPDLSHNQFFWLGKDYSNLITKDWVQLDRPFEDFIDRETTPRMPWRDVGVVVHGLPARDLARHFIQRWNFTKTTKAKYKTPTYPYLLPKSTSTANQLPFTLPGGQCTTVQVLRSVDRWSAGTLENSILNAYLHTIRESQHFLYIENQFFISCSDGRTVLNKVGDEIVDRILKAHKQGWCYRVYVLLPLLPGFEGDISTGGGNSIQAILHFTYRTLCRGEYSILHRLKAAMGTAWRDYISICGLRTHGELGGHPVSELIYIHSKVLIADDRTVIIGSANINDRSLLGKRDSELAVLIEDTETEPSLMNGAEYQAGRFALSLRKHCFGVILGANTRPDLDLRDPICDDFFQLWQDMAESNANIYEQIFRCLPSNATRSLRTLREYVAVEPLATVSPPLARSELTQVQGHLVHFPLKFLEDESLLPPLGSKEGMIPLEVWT
Sequence of Cytochrome P450 3A4 (P08684 whole entry): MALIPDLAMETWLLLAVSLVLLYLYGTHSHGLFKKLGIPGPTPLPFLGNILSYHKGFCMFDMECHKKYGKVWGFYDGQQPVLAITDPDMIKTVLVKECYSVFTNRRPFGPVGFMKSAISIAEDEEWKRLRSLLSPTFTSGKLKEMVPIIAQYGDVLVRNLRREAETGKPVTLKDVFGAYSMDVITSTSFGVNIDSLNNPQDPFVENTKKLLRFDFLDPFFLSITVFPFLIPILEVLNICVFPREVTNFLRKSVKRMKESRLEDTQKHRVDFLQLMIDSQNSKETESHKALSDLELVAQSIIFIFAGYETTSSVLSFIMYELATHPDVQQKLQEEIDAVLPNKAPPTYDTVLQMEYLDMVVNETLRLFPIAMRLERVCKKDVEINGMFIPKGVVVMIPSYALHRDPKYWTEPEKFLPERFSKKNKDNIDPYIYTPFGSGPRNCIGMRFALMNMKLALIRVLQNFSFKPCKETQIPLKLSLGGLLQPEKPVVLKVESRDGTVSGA
Sequence of Voltage-gated inwardly rectifying potassium channel KCNH2 (Q12809 whole entry): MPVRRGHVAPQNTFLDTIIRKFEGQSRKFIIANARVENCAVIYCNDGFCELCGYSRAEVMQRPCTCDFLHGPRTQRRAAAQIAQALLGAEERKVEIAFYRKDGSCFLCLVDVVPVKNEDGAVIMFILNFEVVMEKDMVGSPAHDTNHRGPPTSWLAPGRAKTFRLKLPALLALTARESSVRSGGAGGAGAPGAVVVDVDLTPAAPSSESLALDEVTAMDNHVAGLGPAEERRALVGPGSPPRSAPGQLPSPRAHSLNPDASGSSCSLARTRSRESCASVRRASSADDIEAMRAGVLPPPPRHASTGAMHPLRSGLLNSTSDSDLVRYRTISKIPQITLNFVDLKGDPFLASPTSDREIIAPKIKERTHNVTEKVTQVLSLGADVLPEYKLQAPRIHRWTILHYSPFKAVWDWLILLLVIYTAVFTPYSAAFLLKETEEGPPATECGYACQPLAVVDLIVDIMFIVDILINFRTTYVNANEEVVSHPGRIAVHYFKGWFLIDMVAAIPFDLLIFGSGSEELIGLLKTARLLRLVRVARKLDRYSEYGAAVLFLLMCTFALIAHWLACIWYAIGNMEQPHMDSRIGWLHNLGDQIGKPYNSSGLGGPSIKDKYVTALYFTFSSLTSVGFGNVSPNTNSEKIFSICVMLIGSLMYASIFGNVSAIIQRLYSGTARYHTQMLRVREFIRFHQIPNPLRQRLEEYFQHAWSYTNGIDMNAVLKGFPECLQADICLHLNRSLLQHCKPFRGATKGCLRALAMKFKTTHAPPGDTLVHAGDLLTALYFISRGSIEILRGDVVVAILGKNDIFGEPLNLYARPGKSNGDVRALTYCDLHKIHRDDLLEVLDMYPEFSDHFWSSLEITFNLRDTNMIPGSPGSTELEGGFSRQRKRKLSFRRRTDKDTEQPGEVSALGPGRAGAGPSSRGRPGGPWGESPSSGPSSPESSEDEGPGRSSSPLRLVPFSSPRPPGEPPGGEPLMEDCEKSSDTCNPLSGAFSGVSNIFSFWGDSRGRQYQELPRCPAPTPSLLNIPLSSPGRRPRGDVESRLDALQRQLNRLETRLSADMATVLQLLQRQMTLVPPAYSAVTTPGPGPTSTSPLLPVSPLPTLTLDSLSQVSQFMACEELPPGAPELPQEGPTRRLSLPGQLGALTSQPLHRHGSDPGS
Sequence of Cytochrome P450 2C9 (P11712 whole entry): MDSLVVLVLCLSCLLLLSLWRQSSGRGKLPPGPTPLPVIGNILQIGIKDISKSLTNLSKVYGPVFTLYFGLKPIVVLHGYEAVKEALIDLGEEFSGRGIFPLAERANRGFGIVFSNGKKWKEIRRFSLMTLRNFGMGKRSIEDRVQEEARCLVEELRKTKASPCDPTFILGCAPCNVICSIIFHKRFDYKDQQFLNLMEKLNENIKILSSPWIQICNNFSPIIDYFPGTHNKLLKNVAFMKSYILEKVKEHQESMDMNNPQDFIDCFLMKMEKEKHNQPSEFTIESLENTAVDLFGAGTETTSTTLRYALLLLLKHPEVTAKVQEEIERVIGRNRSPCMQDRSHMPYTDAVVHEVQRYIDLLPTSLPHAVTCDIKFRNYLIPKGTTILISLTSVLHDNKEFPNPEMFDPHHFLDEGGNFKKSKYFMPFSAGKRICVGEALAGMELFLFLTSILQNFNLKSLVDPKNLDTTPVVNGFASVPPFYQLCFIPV

SMILES: C[C@@H]1CN(C(=O)[C@H](C)N2CCC(n3c(=O)[nH]c4ccccc43)CC2)C[C@@H](C)N1
- concentration at 0.5 h [1]: 7160 ng/g
- Fu [2]: 10.8%
- concentration at 0.5 h [3]: 109 ng/g
- Drug uptake(free) [4]: 38.1 nM
- efflux ratio (BCRP): 1.2
- IC50 [5]: > 30 µM
- concentration at 1 h [6]: 117 ng/g
- Cmax [7]: 2960 ng/mL
- IC50 (Cytochrome P450 2C19): > 10 µM
- Kp uu [8]: 0.8
- AUC(0-t) [9]: 7990 ng·h/mL
- IC50 (Cytochrome P450 2D6): > 10 µM
- Drug uptake(free) [10]: 49.5 nM
- IC50 (Cytochrome P450 2C9): > 10 µM
- IC50 (Phospholipase D2): 0.23 µM
- IC50 (Cytochrome P450 1A2): > 10 µM
- Tmax [11]: 0.44 h
- Fu [12]: 17.5%
- efflux ratio (MDR1 (P-gp)): 9.2
- CLint scaled [13]: 64 mL/min/kg
- Papp [14]: 5.1 ×10⁻⁶ cm/s
- CL free [15]: 84 mL/min/kg
- Tmax [16]: 3 h
- concentration at 0.25 h [17]: 4550 ng/g
- IC50 (Cytochrome P450 3A4): > 10 µM
- IC50 (Cytochrome P450 2B6): > 10 µM
- PPB [18]: 17.2%
- concentration at 0.25 h [19]: 83.8 ng/g
- concentration at 1 h [20]: 7380 ng/g
- solubility kinetic [21]: 72.6 µg/mL (≈ 188 µM)
- IC50 [22]: 0.006 µM
- bioavailability [23]: 21%
